In ChEMBL document CHEMBL3352088, “Novel derivatives of usnic acid effectively inhibiting reproduction of influenza A virus” (Bioorg Med Chem, 2014) one finds CC50 and selectivity ratio data, which are given here for 50 molecules.

The nature of data set [1]: Cytotoxicity against MDCK cells assessed reduction in cell viability after 48 hrs by MTT assay. The class given is cell-based, Canis lupus familiaris. Conditions: dog, read-out: CTD50. Summed up: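 MDCK monolayers were grown in MEM with 5% fetal calf serum and washed with serum-free MEM. Compounds (5 mg/ml DMSO stock) were applied as twofold dilutions, 1000–4 microgram/ml in MEM, for 48 h at 37°C. After PBS washes, MTT (0,5 mg/ml) was added for 60 min at 37°C, 5% CO2. Formazan was dissolved in DMSO and read at 535 nm. CTD50 is the concentration cutting viability 50%.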
A general note: Tetrazolium dyes change colour on reduction, which living cells bring about.

Data set [2] is described as follows: Selectivity index, ratio of CTD50 for MDCK cells to ED50 for Influenza A virus (A/California/07/09(H1N1)) pdm09. It is filed as toxicity, cell-based. Conditions: dog, read-out: Selectivity Index.

Turning to `CC(=O)C1=C(O)C[C@H]2Oc3c(C(C)=O)c(O)c(C)c(O)c3[C@@]2(C)C1=O`, the CC50 at 48 h in data set [1] came to 14.5 µM. For the same molecule, in data set [2], the selectivity ratio stood at 1.8.

Consider `CC(=O)C1=C(O)C=C2Oc3c4c(c(C)c(O)c3[C@@]2(C)C1=O)O/C(=C\c1cccnc1)C4=O`, for which, in data set [1], the CC50 at 48 h came out at 53.4 µM. Besides, in data set [2], the selectivity ratio turned out to be 7.7.

As for `COc1c(C)c(O)c(C(=O)/C=C/c2ccc(Cl)cc2)c2c1[C@]1(C)C(=Cc3c(c(C)nn3-c3ccccc3)[C@H]1O)O2`, the CC50 at 48 h in data set [1] came out at 253 µM. Besides, the selectivity ratio in data set [2] turned out to be 4.6. Take `CC(=O)C1=C(O)C=C2Oc3c(C(=O)CSc4nc5ccccc5o4)c(O)c(C)c(O)c3[C@@]2(C)C1=O`: the CC50 at 48 h in data set [1] is 2 µM. Besides, the selectivity ratio in data set [2] came out at 1. In the same order, the values of `CC(=O)c1c(O)c(C)c(O)c2c1OC1=CC(=O)/C(=C(/C)NCCCC(=O)O)C(=O)[C@@]12C` are 130 µM and 3.7. Regarding `COc1ccccc1/C=C1\Oc2c(C)c(O)c3c(c2C1=O)OC1=CC(O)=C(C(C)=O)C(=O)[C@@]13C`, the CC50 at 48 h in data set [1] was 32.6 µM. The selectivity ratio in data set [2] was 6.8. On to `COc1ccc(-c2cc(-c3c(O)c(C)c(OC)c4c3OC3=Cc5c(c(C)nn5-c5ccccc5)[C@@H](O)[C@@]34C)n[nH]2)cc1`, for which the CC50 at 48 h in data set [1] came to 1020 µM. Also, in data set [2], the selectivity ratio came to 10. For `CC(=O)C1=C(O)C=C2O[C@@]34O[C@]3(C(C)=O)C(=O)C(C)=C(O)[C@@]4(O)[C@]2(C)C1=O`, in data set [1], the CC50 at 48 h is 152 µM. For the same molecule, the selectivity ratio in data set [2] amounted to 5.3. Consider `COc1cccc(/C=C/C(=O)c2c(O)c(C)c(OC)c3c2OC2=Cc4c(c(C)nn4-c4ccccc4)C(=O)[C@@]23C)c1OC`, for which the CC50 at 48 h in data set [1] stood at 34.6 µM. Besides, in data set [2], the selectivity ratio turned out to be 4.

On to `CC(=O)c1c(O)c(C)c(O)c2c1OC1=CC(=O)/C(=C(/C)N[C@@H](CC(C)C)C(=O)O)C(=O)[C@@]12C`, for which, in data set [1], the CC50 at 48 h was determined as 13.1 µM. Also, the selectivity ratio in data set [2] is 2. `CC(=O)c1c(O)c(C)c(O)c2c1OC1=CC(=O)/C(=C(/C)NCC(=O)O)C(=O)[C@]12C`: the CC50 at 48 h in data set [1] is 150 µM. Also, the selectivity ratio in data set [2] amounted to 14. As for `CC(=O)C1=C(O)C=C2Oc3c4c(c(C)c(O)c3[C@@]2(C)C1=O)O/C(=C\c1ccncc1)C4=O`, the CC50 at 48 h in data set [1] stood at 46.4 µM. In addition, the selectivity ratio in data set [2] was found to be 6.1. For `CC(=O)c1c(O)c(C)c(O)c2c1OC1=CC(=O)/C(=C(/C)N[C@H](CC(=O)O)CC(C)C)C(=O)[C@]12C`, the CC50 at 48 h in data set [1] is 32.8 µM. In addition, the selectivity ratio in data set [2] is 5. On to `CC(=O)C1=C(O)C=C2Oc3c(C(C)=O)c(O)c(C)c(O)c3[C@]2(C)C1=O` [(-)-USNIC ACID], for which, in data set [1], the CC50 at 48 h is 134 µM. Further, the selectivity ratio in data set [2] worked out at 10.2. For `CC(=O)c1c(O)c(C)c(O)c2c1OC1=Cc3c(c(C)nn3-c3ccccc3)C(=O)[C@@]12C`, the CC50 at 48 h in data set [1] came to 832 µM. Further, the selectivity ratio in data set [2] stood at 12. For `CC(=O)C1=C(O)C=C2Oc3c(C(=O)CSCc4ccccc4)c(O)c(C)c(O)c3[C@@]2(C)C1=O` the same measures were 6.4 µM and 3. Consider `COc1c(C)c(O)c(C(=O)/C=C/c2ccccc2)c2c1[C@]1(C)C(=Cc3c(c(C)nn3-c3ccccc3)CC13CO3)O2` (single isomer, unassigned; (+)), for which the CC50 at 48 h in data set [1] came to 18.3 µM. For the same molecule, the selectivity ratio in data set [2] was 3.3. As for `CC(=O)C1=C(O)C=C2Oc3c(C(=O)CSCc4ncccc4C(=O)O)c(O)c(C)c(O)c3[C@@]2(C)C1=O`, the CC50 at 48 h in data set [1] was 177 µM. For the same molecule, the selectivity ratio in data set [2] worked out at 3.1. On to `CSCC[C@H](N/C(C)=C1\C(=O)C=C2Oc3c(C(C)=O)c(O)c(C)c(O)c3[C@@]2(C)C1=O)C(=O)O`, for which, in data set [1], the CC50 at 48 h came out at 21.1 µM. For the same molecule, the selectivity ratio in data set [2] was found to be 5. In the same order, the values of `CC(=O)C1=C(O)C=C2Oc3c(C(=O)CSCc4ccc(C)cc4)c(O)c(C)c(O)c3[C@@]2(C)C1=O` are 2.1 µM and 1. For `CC(=O)c1c(O)c(C)c(O)c2c1OC1=CC(=O)/C(=C(/C)NCCC(=O)O)C(=O)[C@@]12C`, in data set [1], the CC50 at 48 h was 147 µM. Further, the selectivity ratio in data set [2] was determined as 20.3.

`COc1c(C)c(O)c(C(=O)/C=C/c2ccccc2)c2c1[C@@]1(C)C(=Cc3c(c(C)nn3-c3ccccc3)[C@@H]1O)O2`: in data set [1], the CC50 at 48 h was 106 µM. Further, the selectivity ratio in data set [2] was 1.7. `COc1ccc(/C=C/C(=O)c2c(O)c(C)c(OC)c3c2OC2=Cc4c(c(C)nn4-c4ccccc4)[C@@H](O)[C@@]23C)c(OC)c1OC`: the CC50 at 48 h in data set [1] turned out to be 279 µM. Besides, in data set [2], the selectivity ratio is 8.5. In the case of `CC(=O)C1=C(O)C=C2Oc3c(C(C)=O)c(OC(=O)c4ccccc4Br)c(C)c(OC(=O)c4ccccc4Br)c3[C@@]2(C)C1=O`, the CC50 at 48 h in data set [1] was found to be 31.1 µM. Also, the selectivity ratio in data set [2] worked out at 4. For `COc1ccc2[nH]c(SCC(=O)c3c(OC)c(C)c(O)c4c3OC3=CC(O)=C(C(C)=O)C(=O)[C@@]34C)nc2c1`, the CC50 at 48 h in data set [1] came out at 560 µM. Further, in data set [2], the selectivity ratio was 23.1. For `CC(=O)C1=C(O)C=C2Oc3c(C(=O)CSc4nc5ccccc5s4)c(O)c(C)c(O)c3[C@@]2(C)C1=O` the same measures were 58.9 µM and 2. With `CC(=O)c1c(O)c(C)c(O)c2c1OC1=Cc3c(c(C)nn3-c3cccc(C(F)(F)F)c3)C(=O)[C@@]12C`, the CC50 at 48 h in data set [1] was found to be 1100 µM. For the same molecule, the selectivity ratio in data set [2] is 16. For the molecule `COc1ccc(OC)c(/C=C/C(=O)c2c(O)c(C)c(OC)c3c2OC2=Cc4c(c(C)nn4-c4ccccc4)[C@@H](O)[C@@]23C)c1`, the CC50 at 48 h in data set [1] came out at 517 µM. In addition, the selectivity ratio in data set [2] was determined as 20. In the same order, the values of `COc1c(C)c(O)c2c(c1C(=O)CSCCC(=O)O)OC1=CC(O)=C(C(C)=O)C(=O)[C@@]12C` are 938 µM and 5.8.

With `CC(=O)C1=C(O)C=C2Oc3c4c(c(C)c(O)c3[C@]2(C)C1=O)OCC4=O`, the CC50 at 48 h in data set [1] was 132 µM. The selectivity ratio in data set [2] was 2. Regarding `CC(=O)c1c(O)c(C)c(O)c2c1OC1=Cc3c(c(C)nn3-c3ccccc3)C(=O)[C@]12C`, the CC50 at 48 h in data set [1] was 565 µM. In data set [2], the selectivity ratio was determined as 10. Turning to `COc1c(C)c(O)c2c(c1C(=O)CSC1=NCCS1)OC1=CC(O)=C(C(C)=O)C(=O)[C@@]12C`, the CC50 at 48 h in data set [1] was found to be 105 µM. Besides, in data set [2], the selectivity ratio turned out to be 7.1.

Turning to `COc1cccc(/C=C/C(=O)c2c(O)c(C)c(OC)c3c2OC2=Cc4c(c(C)nn4-c4ccccc4)[C@H](O)[C@]23C)c1OC`, the CC50 at 48 h in data set [1] came out at 862 µM. Also, the selectivity ratio in data set [2] was determined as 11.3.

Consider `COc1c(C)c(O)c(C(=O)/C=C/c2ccccc2)c2c1[C@]1(C)C(=Cc3c(c(C)nn3-c3ccccc3)[C@H]1O)O2`, for which the CC50 at 48 h in data set [1] came out at 36.5 µM. Also, the selectivity ratio in data set [2] is 1.1. Turning to `COc1ccccc1/C=C/C(=O)c1c(O)c(C)c(OC)c2c1OC1=Cc3c(c(C)nn3-c3ccccc3)[C@@H](O)[C@@]12C`, in data set [1], the CC50 at 48 h was determined as 909 µM. In addition, the selectivity ratio in data set [2] stood at 11. Consider `CC(=O)c1c(O)c(C)c(O)c2c1OC1=Cc3c(c(C)nn3-c3ccccc3)[C@@H](O)[C@@]12C`, for which the CC50 at 48 h in data set [1] was determined as 26.3 µM. Further, in data set [2], the selectivity ratio is 11. As for `COc1ccc(/C=C/C(=O)c2c(O)c(C)c(OC)c3c2OC2=Cc4c(c(C)nn4-c4ccccc4)[C@@H](O)[C@@]23C)cc1OC`, the CC50 at 48 h in data set [1] is 431 µM. In addition, the selectivity ratio in data set [2] stood at 12.5. For `CC(=O)c1c(O)c(C)c(O)c2c1OC1=CC(=O)/C(=C(/C)NCCCC(=O)O)C(=O)[C@]12C` the same measures were 83.9 µM and 3. As to `COc1cc(/C=C/C(=O)c2c(O)c(C)c(OC)c3c2OC2=Cc4c(c(C)nn4-c4ccccc4)[C@@H](O)[C@@]23C)cc(OC)c1OC`, the CC50 at 48 h in data set [1] was 98.4 µM. The selectivity ratio in data set [2] turned out to be 12. `COc1c(C)c(O)c(C(C)=O)c2c1[C@]1(C)C(=Cc3c(c(C)nn3-c3ccccc3)CC13CO3)O2` (single isomer, unassigned; (+)): the CC50 at 48 h in data set [1] stood at 681 µM. In addition, the selectivity ratio in data set [2] was determined as 2.6. `COc1c(C)c(O)c(C(=O)/C=C/c2ccc(SC)cc2)c2c1[C@]1(C)C(=Cc3c(c(C)nn3-c3ccccc3)[C@H]1O)O2`: in data set [1], the CC50 at 48 h amounted to 530 µM. For the same molecule, the selectivity ratio in data set [2] was determined as 10.

In the case of `COc1c(C)c(O)c2c(c1C(=O)CSc1nc3ccccc3o1)OC1=CC(O)=C(C(C)=O)C(=O)[C@]12C`, the CC50 at 48 h in data set [1] is 178 µM. For the same molecule, the selectivity ratio in data set [2] was found to be 7.5. On to `CC(=O)C1=C(O)C=C2Oc3c(C(C)=O)c(O)c(C)c(O)c3[C@@]2(C)C1=O` [(+)-USNIC ACID], for which the CC50 at 48 h in data set [1] stood at 424 µM. The selectivity ratio in data set [2] amounted to 8.2. `COc1ccc(/C=C/C(=O)c2c(O)c(C)c(OC)c3c2OC2=Cc4c(c(C)nn4-c4ccccc4)[C@@H](O)[C@@]23C)c(OC)c1`: the CC50 at 48 h in data set [1] came out at 517 µM. For the same molecule, the selectivity ratio in data set [2] was found to be 20. For `COc1ccccc1/C=C/C(=O)c1c(O)c(C)c(OC)c2c1OC1=Cc3c(c(C)nn3-c3ccccc3)[C@H](O)[C@]12C` the same measures were 909 µM and 14. For `CC(=O)C1=C(O)C=C2Oc3c4c(c(C)c(O)c3[C@@]2(C)C1=O)O/C(=C\c1ccc(Br)cc1)C4=O` the same measures were 39.4 µM and 8.3.

Turning to `CC(=O)C1=C(O)C=C2O[C@]34O[C@@]3(C(C)=O)C(=O)C(C)=C(O)[C@]4(O)[C@@]2(C)C1=O`, the CC50 at 48 h in data set [1] was 234 µM. Also, in data set [2], the selectivity ratio is 22.

On to `COc1cccc(/C=C/C(=O)c2c(O)c(C)c(OC)c3c2OC2=Cc4c(c(C)nn4-c4ccccc4)[C@@H](O)[C@@]23C)c1OC`, for which, in data set [1], the CC50 at 48 h turned out to be 862 µM. The selectivity ratio in data set [2] stood at 17. With `CC(=O)c1c(O)c(C)c(O)c2c1OC1=Cc3c(c(C)nn3-c3ccccc3)[C@H](O)[C@]12C`, the CC50 at 48 h in data set [1] was 47.8 µM. For the same molecule, the selectivity ratio in data set [2] amounted to 4. For the molecule `CC(=O)c1c(O)c(C)c(O)c2c1OC1=CC(=O)/C(=C(/C)NCC(=O)O)C(=O)[C@@]12C`, in data set [2], the selectivity ratio came to 6.
